Test results from article PMC9366314 (Acta Pharmaceutica Sinica. B, 2022).

Columns and labels:
Gαq/11 [1] = assay: IP1 accumulation assay; format: cell-based; settings: CHO-M1 cells, mean ± SEM (n = 3)
[2] = system: MP41 cells (GNA11 Q209L mutation); assay: Cell proliferation inhibition assay; format: cell-based; settings: MP41, 72 h, read-out: Antiproliferation (IC50, μmol/L) MP41
Summary of the method: (§1)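 Uveal melanoma cells were grown in RPMI-1640 with 10% FBS at 37 °C, 5% CO2. They were resuspended at 3 × 10^3 cells/mL, seeded and left overnight. Cells were exposed to a concentration series of test compound for 72 h. CCK-8 was added for 2–4 h and absorbance read at 450 nm. IC50 values were fitted from the curves and reported as mean ± SEM, n = 3.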

[3] = system: 92.1 cells (GNAQ Q209L mutation); assay: Cell proliferation inhibition assay; format: cell-based; settings: 72 h, read-out: Antiproliferation (IC50, μmol/L) 92.1
Summary of the method: as §1

CHO-M1 cells = assay: Cytotoxicity on CHO-M1 cells; format: cell-based; settings: CCK-8
Gαq/11 [4] = target: Gαq/11 (Homo sapiens, UniProt P50148); assay: Agonist; format: cell-based; settings: HEK293-AT1R cells; different concentrations
Summary of the method: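 HEK293 cells transiently co-transfected with AT1R, Gαq-RLuc8, unlabeled Gβ1 and Gγ2-Venus, replated 24 h after transfection and cultured overnight. Cells were pretreated 1 h with test compound at several concentrations, then AngII was added, followed by coelenterazine as luciferase substrate. BRET between Gα and Gβγ was read on a plate reader. Runs were in triplicate, mean ± SEM (n = 3).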

Gαq/11 [5] = assay: AngII-induced intracellular Ca2+ release in HEK293-AT1R cells; format: cell-based; settings: 100 μmol/L
Summary of the method: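 HEK293 cells overexpressing AT1R were loaded with Fluo-4 AM at 37 °C for 1 h, then pretreated with test compound for 0.5 h. AngII was added at a range of concentrations to build a dose–response curve. Fluorescence was read at 485/525 nm excitation/emission. Data are mean ± SEM, n = 3.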

MP41 cells [6] = assay: Rescue assay, siRNA GNA11 knockdown in MP41 cells; format: cell-based; settings: 72 h
Summary of the method: (§2)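 Cells were transfected with siRNA against GNA11 (MP41) or GNAQ (92.1), or with a matching control siRNA. After 48 h, cells were reseeded at 3000 cells/well and cultured 18–24 h. They were then exposed to test compound for 72 h. CCK-8 was added for 2–4 h and absorbance read at 450 nm. Data are mean ± SEM, n = 3.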

92.1 cells [7] = assay: Rescue assay, siRNA GNAQ knockdown in 92.1 cells; format: cell-based; settings: 10 and 20 μmol/L; 72 h
Summary of the method: as §2

92.1 cells [8] = assay: Cell cycle analysis by flow cytometry, 92.1; format: cell-based
MP41 cells [9] = assay: Apoptosis assay by flow cytometry; format: cell-based; settings: 48 h
Summary of the method: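 MP41 cells were seeded at 3 × 10^5 cells/well, left overnight, then exposed to test compound for 48 h. Washed cells were stained with Annexin V-FITC for 15 min, then with PI for 5 min. Samples were analysed by flow cytometry. Data are mean ± SEM, n = 3.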

92.1 cells [10] = assay: Apoptosis assay by flow cytometry, 92.1; format: cell-based
[11] = system: cleaved caspase-7, Bcl-2, and Mcl-1; assay: Western blot of apoptosis related proteins in UM cells; format: cell-based
Summary of the method: (§3)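 Cells or xenograft tumour tissue were lysed in RIPA buffer with protease and phosphatase inhibitors. Lysates were cleared at 15,000 rpm, 4 °C for 15 min, and protein was quantified by BCA. Proteins were separated on 8%–12% SDS-PAGE, transferred to PVDF and blocked with 5% BSA. After primary and secondary antibodies, bands were detected by enhanced chemiluminescence.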

MP41 cells [12] = assay: Clonogenic; format: cell-based; settings: 1 and 3 μmol/L; 9 days
Summary of the method: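 MP41 cells were seeded at 4000 cells/well and left overnight. They were exposed to test compound for 9 days, with medium and compound renewed every three days. Colonies were fixed in 4% paraformaldehyde for 15 min, stained with crystal violet for 0.5 h and counted with a colony counter. Data are mean ± SEM, n = 3.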

92.1 cells [13] = assay: Clonogenic; format: cell-based; settings: 1 and 3 μmol/L; 9 days
Summary of the method: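 92.1 cells were exposed to test compound for 9 days, and colonies were counted with a colony counter. Data are mean ± SEM, n = 3.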

92.1 cells [14] = assay: Transwell invasion assay, 92.1; format: cell-based; settings: 3, 10, and 20 μmol/L
[15] = Human liver microsome stability assay; format: in vitro ADME; settings: liver microsomes, pH 7.4
Summary of the method: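 Test compound (1 μmol/L) was preincubated for 5 min at 37 °C with human liver microsomes (0.5 mg/mL) in 100 mmol/L potassium phosphate, pH 7.4, with 5 mmol/L MgCl2. Reactions were started with 1 mmol/L NADPH. Aliquots were quenched with acetonitrile containing internal standard at 0, 5, 15, 30 and 45 min, centrifuged and analysed by LC–MS/MS for half-life and intrinsic clearance.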

MP41 xenograft = MP41 xenograft model; format: in vivo, nude BALB/c nu/nu mice; settings: 21 days
Summary of the method: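 Nude BALB/c nu/nu mice (18–22 g, 6–8 weeks) bearing MP41 xenografts were randomised at n = 6/group. They received vehicle or test compound (5, 15 or 30 mg/kg/day) ip for 21 consecutive days. Body weight and tumour size were recorded every 2 days. Tumours were harvested on day 22 for weighing and H&E staining. Groups were compared by one-way ANOVA.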

phosphorylated ERK = assay: Western blot of phosphorylated ERK in MP41 xenograft tumor tissues; format: in vivo, mice; settings: testing dose
Summary of the method: as §3

phosphorylated YAP = assay: Western blot of phosphorylated YAP in MP41 xenograft tumor tissues; format: in vivo, mice; settings: testing dose
Summary of the method: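 Nude BALB/c nu/nu mice (18–22 g, 6–8 weeks) bearing MP41 xenografts were randomised (n = 6/group) and dosed ip daily for 21 days (5, 15 or 30 mg/kg/day arms). Tumours were taken on Day 22 and lysed in RIPA with phosphatase and protease inhibitors. Lysates were spun at 15,000 rpm, 4 °C for 15 min, protein quantified by BCA, run on 8–12% SDS-PAGE, transferred to PVDF, blocked in 5% BSA and detected by ECL.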

Chain of Gαq/11 (Homo sapiens, UniProt P50148) (P50148 whole entry): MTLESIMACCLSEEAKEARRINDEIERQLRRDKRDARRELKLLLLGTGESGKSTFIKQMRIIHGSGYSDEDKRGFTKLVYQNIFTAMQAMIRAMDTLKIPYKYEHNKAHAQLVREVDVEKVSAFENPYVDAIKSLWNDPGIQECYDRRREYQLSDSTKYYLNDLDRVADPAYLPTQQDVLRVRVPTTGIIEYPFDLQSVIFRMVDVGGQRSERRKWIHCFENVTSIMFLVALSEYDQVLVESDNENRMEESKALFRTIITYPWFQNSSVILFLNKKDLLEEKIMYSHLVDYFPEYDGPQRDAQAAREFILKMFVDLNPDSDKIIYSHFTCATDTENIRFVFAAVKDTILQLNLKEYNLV
Chain of Gαq/11 (Homo sapiens, UniProt P50148) (P62873 2-340 partner limits assumed): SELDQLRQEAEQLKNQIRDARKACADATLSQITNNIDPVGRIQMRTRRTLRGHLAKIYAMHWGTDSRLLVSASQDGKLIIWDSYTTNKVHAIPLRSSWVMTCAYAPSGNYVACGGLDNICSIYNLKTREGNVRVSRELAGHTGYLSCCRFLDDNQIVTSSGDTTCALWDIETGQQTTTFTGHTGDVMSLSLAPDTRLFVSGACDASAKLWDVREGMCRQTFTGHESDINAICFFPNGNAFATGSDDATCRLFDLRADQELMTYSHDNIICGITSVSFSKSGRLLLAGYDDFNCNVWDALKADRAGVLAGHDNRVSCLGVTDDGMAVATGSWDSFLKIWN
Chain of Gαq/11 (Homo sapiens, UniProt P50148) (P59768 2-68 partner limits assumed): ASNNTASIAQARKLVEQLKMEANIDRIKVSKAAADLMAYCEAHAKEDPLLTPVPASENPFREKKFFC

CLint scaled at 1 μmol/L [15]: 1.81 L/h/kg
half-life at 1 μmol/L [15]: 57.5 min
SMILES: CN1CCC[C@H]1CN1CCn2cc(-c3ccccc3)nc2[C@@H]1CC1CCCCC1 [GQ262]
IP1 inhibition at 10 μmol/L (Gαq/11 [1]): 57.2 ± 1.9%
IC50 [2]: 5.1 ± 0.6 µmol/L
IC50 [3]: 10.4 ± 0.1 µmol/L
Cell viability of CHO-M1 cells, 2 h (CHO-M1 cells; 2 h, 10 and 20 μmol/L): did not impact the cell viability
Cell viability of CHO-M1 cells, 24 h (CHO-M1 cells; 24 h, up to 20 μmol/L): did not impact the cell viability
Effect on AngII-induced BRET signals (Gαq/11 [4]): dose-dependently inhibitory efficacy on BRET signals
Effect on AngII-stimulated Ca2+ release (Gαq/11 [5]): obviously suppressed the Ca^2+ release
Antiproliferative activity on MP41 (si#control) (MP41 cells [6]; 5 and 10 μmol/L): remarkable antiproliferative activity
Antiproliferative activity on MP41 (si#GNA11) (MP41 cells [6]; GNA11 knockdown): could not inhibit MP41 cell proliferation
Antiproliferative activity on GNAQ knockdown 92.1 cells (92.1 cells [7]): no inhibitory effect on proliferation
Cellular proportion in G0/G1 phase (92.1 cells [8]; 10 μmol/L): 77.1%
Cellular proportion in G0/G1 phase (92.1 cells [8]; 20 μmol/L): 83.5%
Cell apoptosis (MP41 cells [9]; 3 μmol/L): 11.5%
Cell apoptosis (MP41 cells [9]; 10 μmol/L): 16.0%
Apoptotic rate (92.1 cells [10]; 10 μmol/L): 9.34%
Apoptotic rate (92.1 cells [10]; 20 μmol/L): 17.5%
Bcl-2 and Mcl-1 levels [11]: down-regulation
Cleaved caspase-7 level [11]: up-regulation
Colony formation of MP41 cells (MP41 cells [12]): obviously blocked the colony formation
Colony formation of 92.1 cells (92.1 cells [13]): obviously blocked the colony formation
92.1 cell invasion (92.1 cells [14]): poor invasion
Tumor growth inhibition (TGI) (MP41 xenograft; 5 mg/kg/day ip): 55.2%
Tumor growth inhibition (TGI) (MP41 xenograft; 15 mg/kg/day ip): 82.8%
Tumor growth inhibition (TGI) (MP41 xenograft; 30 mg/kg/day ip): 106.6%
Body weight of the mice (MP41 xenograft; 5, 15, 30 mg/kg/day ip): did not decline
Side effects during and after the treatment (H&E staining) (MP41 xenograft; 5, 15, 30 mg/kg/day ip): did not observe manifest side effects
Phosphorylated ERK expression in tumor tissues (phosphorylated ERK): inhibited the phosphorylated ERK
Phosphorylated YAP expression in tumor tissues (phosphorylated YAP): increased the accumulation of phosphorylated YAP
